Compound activity from PubChem BioAssay.
NR2E3 ag-1 = agonists of human nuclear receptor NR2E3 | inhibition of corepressor binding, % at 4.78 µM | Q9Y5X4 | 0.12% of 320,000 active | GST-NR2E3/biotin-RetCOR TR-FRET, 1536-well;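 active = percent inhibition above the cutoff of mean plus 3 SD of all tested compounds, set per screening campaign, cut at about 20% in these data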;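 also: 0% = DMSO wells and 100% = biotin wells as full block of FRET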
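System: GST-NR2E3 and biotin-RetCOR proteins; probe or stimulus: 7 nM biotin-RetCOR; doses: compound at 4.8 µM, single dose; schedule: Compound–protein incubation for 5 h at 4 °C; detection: time-resolved FRET; read-out: percent inhibition; controls: biotin wells as high control, 0.6% DMSO wells as low control; format: 1536-well plates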
NR2E3 ag-2 = activates human NR2E3 receptor; Q9Y5X4; CHO-S Gal4-NCOR/VP16-NR2E3 two-hybrid, luciferase; AID 602229; inhibition of corepressor binding, % at 3.98 µM; 0.35% of 360,000 active;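 active = inhibition above the mean of all tested compounds plus 3 SD, cut at about 70% in these data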;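 also: 0% = DMSO with NR2E3 transfected cells and 100% = cells lacking NR2E3 construct; higher means lower luciferase signal from less NR2E3 corepressor binding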
GalR3 antag = antagonists of human GalR3; AID 651719; inhibition, % at 3 µM; O60755; HEK293 GalR3-CNG cAMP membrane potential fluorescence; galR3 body fused to GalR1 C-terminus; 0.44% of 360,000 active;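 active = inhibition above the screen-wide average plus 3 SD, cut at about 13% in these data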;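 also: forskolin and galanin both at EC90 stimulate the cells; cAMP rise reported by CNG channel membrane potential dye signal; 0% = forskolin plus galanin with DMSO and 100% = forskolin alone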
SMARCA2 activ = activators of SMARCA2 function; MG213 cells, MMTV-luciferase reporter, dexamethasone, overnight; activation, % at 9.1 µM; 1% of 370,000 active; AID 652017; in the data active = activation above about 7.8%;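 also: 0% = vehicle wells and 100% = reference activator wells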
NR2F2 inh = NR2F2 (human) inhibition, primary screen. AID 686940. 0.7% of 370,000 active. HEK293T NGFI-A luciferase reporter, luminescence. inhibition, % at 8.6 µM. P24468;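 active = inhibition above a per-plate cutoff, mean inhibition of test wells between control levels plus 3 SD, cut at about 38% in these data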;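 also: cells cotransfected with COUP-TFII expression vector driving the NGFI-A reporter; 0% = median of COUP-TF2 test wells and 100% = reporter-only cells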
NR2E3 agonist cf = confirmation of human NR2E3 nuclear receptor agonists. shares compounds with NR2E3 ag-1. 39% of 360 active. cell-free NR2E3 corepressor release, TR-FRET, 5 h. activation (reported as inhibition), % at 3.98 µM; in the data active = activation above about 20%
PPARg-NCOR2 ctr = counter-screen for NR2E3 agonists: human PPARgamma-NCOR2 interaction agonists | shares compounds with NR2E3 ag-1 | TR-FRET PPARg-NCOR2 coregulator interaction, biochemical | inhibition, % at 3.98 µM | 45% of 360 active; in the data active = inhibition above about 20%;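 also: 0% = DMSO vehicle and 100% = wells without protein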
Target sequence (P37231 whole entry, looked up): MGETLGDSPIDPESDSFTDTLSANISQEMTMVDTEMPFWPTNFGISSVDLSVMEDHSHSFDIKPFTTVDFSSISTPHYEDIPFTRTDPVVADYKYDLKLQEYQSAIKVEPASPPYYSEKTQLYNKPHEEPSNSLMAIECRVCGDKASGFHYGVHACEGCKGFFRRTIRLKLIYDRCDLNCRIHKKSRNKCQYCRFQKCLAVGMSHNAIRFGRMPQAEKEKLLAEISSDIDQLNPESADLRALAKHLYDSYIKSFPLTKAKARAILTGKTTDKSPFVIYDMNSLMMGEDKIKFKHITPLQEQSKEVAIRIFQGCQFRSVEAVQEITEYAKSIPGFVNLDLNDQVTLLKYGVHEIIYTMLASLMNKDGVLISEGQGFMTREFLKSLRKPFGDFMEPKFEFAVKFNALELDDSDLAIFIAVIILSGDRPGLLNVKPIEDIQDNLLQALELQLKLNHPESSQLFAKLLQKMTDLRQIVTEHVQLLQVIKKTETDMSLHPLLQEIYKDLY
Target sequence (Q9Y618 whole entry, looked up): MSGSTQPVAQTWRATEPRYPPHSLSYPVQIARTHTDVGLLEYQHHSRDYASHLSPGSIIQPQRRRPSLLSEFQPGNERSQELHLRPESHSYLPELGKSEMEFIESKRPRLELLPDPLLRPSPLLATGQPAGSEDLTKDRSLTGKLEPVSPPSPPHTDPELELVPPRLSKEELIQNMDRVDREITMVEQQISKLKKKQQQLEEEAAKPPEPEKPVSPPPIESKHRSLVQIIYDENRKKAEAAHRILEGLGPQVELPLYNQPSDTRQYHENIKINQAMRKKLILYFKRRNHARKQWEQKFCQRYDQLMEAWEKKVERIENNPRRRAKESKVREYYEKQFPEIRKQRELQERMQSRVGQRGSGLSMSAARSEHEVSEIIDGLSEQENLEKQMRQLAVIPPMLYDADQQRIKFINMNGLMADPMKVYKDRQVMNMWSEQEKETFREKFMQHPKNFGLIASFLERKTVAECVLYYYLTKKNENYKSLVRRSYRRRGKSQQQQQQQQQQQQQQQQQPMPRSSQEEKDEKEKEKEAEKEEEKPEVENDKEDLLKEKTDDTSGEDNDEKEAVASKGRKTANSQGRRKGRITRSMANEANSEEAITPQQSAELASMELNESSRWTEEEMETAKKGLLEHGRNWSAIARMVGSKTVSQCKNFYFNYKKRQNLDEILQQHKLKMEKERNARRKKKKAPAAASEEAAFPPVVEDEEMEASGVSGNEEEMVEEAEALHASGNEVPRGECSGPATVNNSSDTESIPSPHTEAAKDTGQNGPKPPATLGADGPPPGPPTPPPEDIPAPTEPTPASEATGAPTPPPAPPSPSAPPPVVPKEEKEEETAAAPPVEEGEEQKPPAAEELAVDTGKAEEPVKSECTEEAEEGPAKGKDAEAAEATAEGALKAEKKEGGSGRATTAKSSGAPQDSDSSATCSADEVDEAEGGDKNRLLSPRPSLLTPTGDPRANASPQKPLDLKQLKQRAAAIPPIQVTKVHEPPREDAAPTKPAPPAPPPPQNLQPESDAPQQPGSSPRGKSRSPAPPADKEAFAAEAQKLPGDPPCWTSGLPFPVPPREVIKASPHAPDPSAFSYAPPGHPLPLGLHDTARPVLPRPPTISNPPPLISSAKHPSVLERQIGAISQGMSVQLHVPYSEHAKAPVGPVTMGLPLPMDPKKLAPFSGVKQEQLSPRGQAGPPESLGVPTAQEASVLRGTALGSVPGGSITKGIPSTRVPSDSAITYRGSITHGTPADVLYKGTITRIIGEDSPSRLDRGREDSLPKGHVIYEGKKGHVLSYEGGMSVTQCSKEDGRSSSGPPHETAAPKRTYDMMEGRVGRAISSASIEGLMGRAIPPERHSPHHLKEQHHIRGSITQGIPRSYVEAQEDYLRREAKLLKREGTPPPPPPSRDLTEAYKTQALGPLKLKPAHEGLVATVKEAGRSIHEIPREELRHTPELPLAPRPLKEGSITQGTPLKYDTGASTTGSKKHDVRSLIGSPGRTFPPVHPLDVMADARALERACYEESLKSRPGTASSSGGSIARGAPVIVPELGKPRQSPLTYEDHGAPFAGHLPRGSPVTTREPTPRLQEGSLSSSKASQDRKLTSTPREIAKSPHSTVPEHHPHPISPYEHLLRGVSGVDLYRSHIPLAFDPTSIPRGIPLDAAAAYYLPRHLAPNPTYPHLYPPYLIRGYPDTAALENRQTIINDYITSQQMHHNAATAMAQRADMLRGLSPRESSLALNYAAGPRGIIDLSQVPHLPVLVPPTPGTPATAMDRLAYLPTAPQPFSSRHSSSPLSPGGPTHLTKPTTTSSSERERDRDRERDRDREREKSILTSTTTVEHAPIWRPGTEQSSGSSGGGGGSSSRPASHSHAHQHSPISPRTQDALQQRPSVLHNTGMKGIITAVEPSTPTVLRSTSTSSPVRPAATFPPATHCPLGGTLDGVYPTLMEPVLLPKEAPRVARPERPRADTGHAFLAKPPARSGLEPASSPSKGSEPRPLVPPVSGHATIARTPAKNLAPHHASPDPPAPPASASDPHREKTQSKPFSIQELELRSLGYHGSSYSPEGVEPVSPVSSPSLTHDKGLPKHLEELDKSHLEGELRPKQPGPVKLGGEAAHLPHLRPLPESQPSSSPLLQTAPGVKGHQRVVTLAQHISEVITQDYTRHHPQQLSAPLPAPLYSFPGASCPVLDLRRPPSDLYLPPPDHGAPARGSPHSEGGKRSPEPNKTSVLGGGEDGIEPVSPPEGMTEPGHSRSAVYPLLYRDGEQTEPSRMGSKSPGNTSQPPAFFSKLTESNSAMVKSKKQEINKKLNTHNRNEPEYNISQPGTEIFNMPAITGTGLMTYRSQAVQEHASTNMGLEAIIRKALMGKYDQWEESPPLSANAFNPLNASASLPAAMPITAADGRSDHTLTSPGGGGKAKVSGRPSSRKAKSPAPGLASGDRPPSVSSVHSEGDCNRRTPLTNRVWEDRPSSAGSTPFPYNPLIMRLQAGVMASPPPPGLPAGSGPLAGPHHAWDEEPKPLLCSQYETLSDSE
Active calls of the source: *; . = no result shown. This is a sample that favours compounds with a hit; in the whole collection about 2.2% have one here.

SMILES | NR2E3 ag-1 | NR2E3 ag-2 | GalR3 antag | SMARCA2 activ | NR2F2 inh | NR2E3 agonist cf | PPARg-NCOR2 ctr
Cc1ccccc1Nc1cc2ccccc2c(=O)[nH]1 | 24.6* | 13.3 | . | . | . | 15.6 | 9.8
O=C(O)c1cc(-c2cccs2)nc2ccc(Br)cc12 | 41.3* | -35.0 | -11.2 | 4.2 | 0.4 | 41.2* | 52.9*
O=C1CCC[C@H]2C[C@H](NCc3ccccc3F)CC[C@]23CCCN13 | . | . | . | . | -6.3 | . | .
Cc1onc(-c2ccccc2Cl)c1C(=O)Nc1nnc(-c2ccc(Br)cc2)s1 | 21.5* | 14.1 | . | -2.4 | -13.5 | 14.3 | 15.0
Cc1c(NC(=O)c2ncn[nH]2)cccc1-c1nc2ccccc2s1 | 19.8* | -12.5 | -4.0 | -1.0 | 9.1 | 5.4 | 18.4
COc1cc(Br)c(C(=O)c2nccc3cc(OC)c(OC)cc23)cc1OC | 27.9* | -36.2 | -1.8 | 0.6 | 18.5 | 24.0* | 9.2
Cc1ccc2c(c1)nnn2C1CCN(S(=O)(=O)c2ccc(C(=O)O)cc2)CC1 | 0.0 | -19.7 | -0.7 | 2.7 | -5.5 | . | .
CCN(CC)CCCN1C(=O)C(O)=C(C(=O)c2cc3ccccc3o2)C1c1ccccn1 (centres undefined) | 22.2* | -7.4 | -0.6 | -1.2 | 1.1 | 24.1* | 23.7*
CN(C(=O)c1ccc(NC(=O)Cc2ccc(NC(=O)C3CCN(C(=O)c4ccccc4)CC3)cc2)cc1)C1CC1 | 20.8* | -24.4 | -5.3 | -0.7 | 3.0 | 1.2 | -4.0
Cc1nn(-c2ccccc2)c(C)c1C=NNC(=O)CSc1nc2ccccc2n1C | . | . | . | -6.1 | -14.3 | . | .
CCC(Sc1nc(-c2ccccc2)c(C#N)c(=O)[nH]1)C(=O)Nc1cc(C)on1 (centres undefined) | 26.9* | -11.7 | -1.9 | -1.8 | 5.4 | 20.4* | 41.5*
C=CC[n+]1c(-c2ccc(C)cc2)csc1Nc1c(C)n(C)n(-c2ccccc2)c1=O | 0.1 | -0.7 | -3.3 | -4.0 | 3.5 | . | .
COc1ccc2c(c1)c(C(C)=O)c(C)n2-c1ccccc1 | -2.1 | -32.4 | -1.8 | -2.7 | 13.2 | . | .
O=C(O)c1cc(-c2ccc3c(c2)OCO3)nc2ccc(Br)cc12 | 37.7* | -42.5 | -3.9 | 3.9 | -11.0 | 44.4* | 55.4*
Cc1cc(C)cc(-n2ncc3c2CCCC3NC(=O)c2cc(C)n(C)n2)c1 (centres undefined) | -0.1 | -17.1 | -0.7 | 0.4 | 7.5 | . | .
O=C(O)c1ccc(-n2cccc2/C=C2/SC(=O)N(CC(=O)N3CCCC3)C2=O)cc1 | 20.6* | -54.3 | -8.7 | 3.9 | 8.0 | 18.2 | 6.5
CCOc1ccc(CNC(=O)C2CCN(c3nnc(C)c4c(C)n(-c5ccc(C)cc5)nc34)CC2)cc1 | -135.8 | -9.7 | -7.2 | -1.9 | 23.3 | . | .
O=C(OC12CCCN(C1)/C(=C/c1ccncc1)C2)c1ccc(F)cc1 (centres undefined) | . | . | . | -1.3 | 24.2 | . | .
COc1ccc(Cn2c(-c3ccc(OC)cc3)nc3c(c(=O)c4ccccc4n3C)c2=O)cc1 | 41.2* | . | . | . | . | 28.9* | 20.4*
CCOC(=O)c1c(-c2ccc(C)s2)csc1N | 68.3* | -7.6 | -4.2 | -2.7 | -2.7 | -3.5 | -5.3
C=C1c2cccc(O)c2C(O)=C2C(=O)[C@]3(O)C(O)=C(C(N)=O)C(=O)[C@@H](N(C)C)[C@@H]3[C@@H](O)[C@H]12 | 31.4* | -22.3 | -6.7 | -0.4 | 10.7 | 1.4 | 0.9
O=C(CSc1nc2ccccc2c(=O)n1Cc1ccccc1)NCc1ccco1 | 30.9* | -11.3 | -7.8 | -2.0 | 1.8 | 4.5 | 11.9
CCC(NC(=O)c1ccc2c(c1)c(C)c(C)n2Cc1ccc(Cl)cc1)c1ccccc1 (centres undefined) | . | . | . | 0.4 | 15.3 | . | .
COc1ccc(-n2ncc3c(N4CCC(C(N)=O)CC4)ncnc32)cc1 | -3.7 | 2.9 | -3.6 | 5.9 | -33.2 | . | .
COC(=O)[C@]12C[C@H](CC(=O)NCCC(C)C)C(=O)N(Cc3ccc(Cl)cc3Cl)C1=C[C@H](COCc1ccccc1)O[C@@H]2C | . | . | . | -1.1 | 0.2 | . | .
SMILES | NR2E3 ag-1 | NR2E3 ag-2 | GalR3 antag | SMARCA2 activ | NR2F2 inh | NR2E3 agonist cf | PPARg-NCOR2 ctr
Cc1cc(-n2c(SCC(=O)NCCC3=CCCCC3)nc3n[nH]c(C)c3c2=N)ccc1Cl | 59.4* | 19.2 | -8.9 | -0.4 | -19.5 | 10.2 | 2.9
Cn1c(=O)c(=O)n(C)c2cc(S(=O)(=O)N3CCN(c4ccccc4Cl)CC3)ccc21 | . | . | . | 2.1 | -0.4 | . | .
CC(=O)N1[C@@H](CO)[C@@H](c2ccc(-c3cccc(F)c3)cc2)[C@@H]1CNCC1CCC1 | . | . | . | -0.3 | -8.8 | . | .
Cc1ccc2c(CN(C)Cc3ccccc3)cc(=O)oc2c1C | 1.3 | -61.1 | -9.3 | 1.6 | -49.4 | . | .
Brc1ccc(Nc2nc(-c3cccnc3)cs2)cc1 | 0.3 | -86.9 | -3.8 | 3.8 | -34.4 | . | .
O=[N+]([O-])c1ccc2nc(COCc3nc4ccccc4[nH]3)[nH]c2c1 | . | . | . | . | -60.8 | . | .
C=CCN1C(=O)[C@@H](CC(=O)N2CCCCC2)[C@]2(C(=O)OCC)CCCCC/C=C/12 | . | . | . | -1.0 | -16.9 | . | .
C=CCNC(=O)CSc1nc2sccc2c(=O)n1-c1ccccc1 | 23.1* | 9.4 | -1.6 | 0.5 | -12.8 | -4.7 | -6.1
CSc1nc(-c2ccccc2)c(C#N)c(=O)[nH]1 | 22.0* | -29.1 | -5.0 | 0.8 | -1.3 | 21.5* | 24.7*
COc1ccc(CN(CCN2CCOCC2)C(=O)c2cc(F)ccc2C)cc1OC | . | . | . | 7.2 | -11.4 | . | .
Cc1cccc(-n2ncc3c2CCCC3NC(=O)CCc2cccnc2)c1C (centres undefined) | 2.4 | 40.6 | 0.1 | -3.9 | 23.4 | . | .
CCC1(C)Cc2c(sc3nc(SC)[nH]c(=S)c23)CO1 (centres undefined) | 21.7* | . | . | . | . | -5.4 | 48.1*
CC(=O)Nc1sc2c(c1-c1nc3ccccc3s1)CCOC2 | . | . | . | . | -76.4 | . | .
Cn1c(N)c(C(=O)CSc2nc(C3CC3)n(-c3ccccc3)n2)c(=O)[nH]c1=O | 23.6* | 0.7 | -1.1 | 1.4 | -5.3 | -15.5 | -3.4
CCSc1nnc(NC(=O)CCc2ccccc2)s1 | 40.1* | -18.3 | -4.4 | -2.2 | 16.4 | 9.2 | 7.1
O=C(O)c1cc(-c2cccnc2)nc2ccc(Br)cc12 | 56.0* | 0.3 | -6.1 | -0.1 | 11.7 | 57.5* | 56.7*
O=C(Nc1nnc(Cc2ccccc2)s1)c1cccs1 | 27.0* | -29.8 | -5.1 | 2.7 | -3.1 | -2.0 | 4.2
O=C(CSc1nc2c(c(=O)[nH]1)CCCC2)N1CCOCC1 | . | . | . | -5.9 | -3.7 | . | .
COC(=O)[C@H]1C[C@@]2(N3CCCC3)c3ccccc3N[C@H]2N1S(C)(=O)=O | . | . | . | -4.6 | 1.5 | . | .
C(=N/N1CCN(c2ccccc2)CC1)/c1ccco1 | . | . | . | 1.3 | -26.1 | . | .
Fc1ccc(NCc2nnc(SCc3nnc(-c4ccccc4)o3)n2CC2CCCO2)cc1 (centres undefined) | 35.6* | -5.3 | -3.7 | -2.7 | 7.4 | -17.7 | 4.5
CC(=O)N1CCc2cc(S(=O)(=O)NCCC(=O)N(C)Cc3ccccc3F)ccc21 | . | . | . | -4.4 | 6.8 | . | .
